MOR-DOR inv ag – inverse agonists of human mu-delta opioid receptor heterodimerization. cell-based MOR-DOR heterodimer luminescence, inverse agonism. P35372+P41143. inhibition, % at 9.3 µM. 340,000 compounds, 0.21% hits. AID 504357; in the data active = inhibition above about 22%, passing the limit was not always enough;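 note: 0% = cells with DMSO and 100% = wells without cells with DMSO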
HTR5A inv ag – HTR5A inverse agonism, opioid heterodimer counter-screen; 340,000 compounds, 0.083% hits; inhibition, % at 9.3 µM; HTR5A cell line, luminescence; AID 504634; P47898; in the data active = inhibition mostly above about 23%, no sharp cut-off; inactive = mostly below about 18%;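 note: 0% = cells with DMSO and 100% = no-cell wells with DMSO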
Target sequence (P47898 whole entry, looked up): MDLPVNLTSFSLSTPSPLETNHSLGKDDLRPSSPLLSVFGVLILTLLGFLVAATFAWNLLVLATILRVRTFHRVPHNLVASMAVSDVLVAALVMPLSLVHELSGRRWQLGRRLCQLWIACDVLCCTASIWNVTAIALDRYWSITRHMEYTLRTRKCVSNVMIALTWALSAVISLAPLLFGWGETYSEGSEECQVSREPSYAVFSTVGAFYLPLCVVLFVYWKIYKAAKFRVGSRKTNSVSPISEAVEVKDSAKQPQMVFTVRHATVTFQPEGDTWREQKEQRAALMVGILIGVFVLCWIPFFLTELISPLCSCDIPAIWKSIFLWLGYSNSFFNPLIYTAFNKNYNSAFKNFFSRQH
MOR-DOR ag – agonists of human mu-delta opioid receptor heterodimerization; P35372+P41143; cells, OPRM1-OPRD1 heterodimerization, luminescence; activation, % at 9.3 µM; 340,000 compounds, 0.3% hits; AID 504326; in the data active = activation above about 18%;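 note: 0% = vehicle-treated cells and 100% = reference agonist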
HTR5A ag ctr – counter-screen for OPRM1-OPRD1 agonists: human HTR5A agonism. HTR5A agonist assay, luminescence, cell-based. AID 504692. 340,000 compounds, 0.61% hits. activation, % at 9.3 µM; in the data active = activation mostly above about 9.5%, no sharp cut-off; inactive = mostly below about 7.6%;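 note: 0% = cells with vehicle only and 100% = reference agonist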
Hep lipid drop – modulators of hepatic lipid droplet formation; AML12 mouse hepatocytes, oleate lipid droplets, BODIPY imaging; inhibition, % at 6.5 µM; 240,000 compounds, 0.4% hits; AID 1656;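 active = lipid droplet intensity inhibited by at least 50%, with more than 500 cells counted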
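Material – mouse AML12 hepatocyte cell line, fixed after treatment · Compound dosing – one dose, 6.5 µM compound · Times – compound with oleate, overnight · Measured by – Image-based BODIPY and DAPI two-channel analysis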
MOR-DOR inv conf – OPRM1-OPRD1 heterodimer inverse agonism, confirmation; shares compounds with MOR-DOR inv ag; cells expressing OPRM1/OPRD1 heterodimer, luminescence; inhibition, % at 9.3 µM; 580 compounds, 20% hits; in the data active = inhibition above about 32%;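 note: 0% = cells with DMSO and 100% = wells lacking cells with DMSO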
HTR5A inv ctr2 – counter-screen for OPRM1-OPRD1 inverse agonists: human HTR5A inverse agonism | shares compounds with MOR-DOR inv ag | HTR5A-expressing cells, luminescence | inhibition, % at 9.3 µM | 580 tested, under 10 active | AID 504914; call rule not given here;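 note: 0% = cells with DMSO and 100% = no-cell wells with DMSO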
Active calls of the source: *; i = inactive; / = not tested or not shown. An excerpt weighted towards active compounds, which were near 1.4% of everything screened.

SMILES	MOR-DOR inv ag	HTR5A inv ag	MOR-DOR ag	HTR5A ag ctr	Hep lipid drop	MOR-DOR inv conf	HTR5A inv ctr2
Cn1cc(/C=C2\SC(=O)NC2=S)c2ccccc21	28.1*	11.8	-5.7	-3.5	1.4	8.8	0.2
COC(=O)c1cn(NC(=O)c2cccc(F)c2)c(=O)c2ccccc12	4.6	-12.6	-0.8	-0.6	-2.0	/	/
CNc1sc(C(=O)c2ccccc2F)c(N)c1-c1nc2ccccc2s1	48.4*	22.7	-9.3	-5.8	8.4	-54.1	-22.9
O=C1C(=O)N(CNc2cccnc2)c2ccccc21	51.2*	9.0	-10.1	0.3	11.5	14.5	5.8
O=C(/C=C/c1ccc(S(=O)(=O)N2CCOCC2)cc1)OCC(=O)c1ccc([N+](=O)[O-])cc1	-10.1	9.8	1.9	-0.9	-3.1	/	/
COc1ccc(NC(=O)/C(Cl)=C(/Cl)S(=O)Cc2ccc(Cl)cc2)cn1 (stereo not given)	41.0*	10.6	-7.8	-3.8	-4.4	-12.8	13.7
COc1ccc2cc3cc(C(=O)NC(C)C)oc3nc2c1	4.5	9.2	-0.7	0.5	3.4	/	/
CCCCn1c(N)c(N(CC)C(=O)c2ccc([N+](=O)[O-])c(C)c2)c(=O)[nH]c1=O	15.1	-5.5	-2.8	2.0	8.7	/	/
Cc1ccc(NS(=O)(=O)c2cccc(C(=O)NCC(c3ccco3)N3CCCCC3)c2)cc1 (stereo not given)	2.3	10.6	-0.4	7.5	2.2	/	/
O=C1c2ccccc2-c2nnc(-c3ccccc3)cc21	97.0*	0.6	-16.3	-4.5	/	98.7*	7.5
Cc1cc2c(cc1C)C(=O)C(=O)N2	23.9	8.3	-4.9	-2.2	/	/	/
CCc1cccc2c1NC(=O)C2=O	60.9*	13.7	-11.7	-3.3	/	i	-0.6
Cc1cccc(-c2cc3c(nn2)-c2ccccc2C3=O)c1	88.4*	10.6	-17.8	-4.8	4.7	i	-54.1
O=C1Nc2ccccc2C1=Nc1ccccc1-c1ccccc1	61.9*	27.9	-14.2	-7.3	/	-218.6	-19.7
O=C(c1ccc(N2CCCC2=O)cc1)N1CCN(c2ccccc2F)CC1	19.6	-10.0	-3.6	1.1	0.1	/	/
C[C@H]1CCC/C=C/[C@@H]2C[C@H](O)C[C@H]2[C@H](O)[C@H](S(=O)c2ccc(O)cc2)CC(=O)O1 (stereo not given in full)	44.3*	-0.4	-10.1	0.1	/	-63.9	-18.6
Cc1cccc(C)c1N=C1C(=O)Nc2ccccc21	45.7*	27.8	-9.2	-7.4	/	-26.3	-3.3
Cc1ccc(-c2ccc(SCC(=O)Nc3ccc4c(c3)OCCO4)nn2)cc1	5.2	18.2	-1.0	3.3	-30.8	/	/
O=C1C(=O)N(CNc2ccccn2)c2ccccc21	84.1*	17.4	-13.4	-5.8	/	68.3*	11.2
Cc1cc(Br)ccc1N=C1C(=O)Nc2ccccc21	49.7*	14.7	-10.0	-3.9	-1.3	13.9	7.9
COc1ccc(NC(=O)C(Cl)=C(Cl)Cl)cn1	2.8	-17.0	-0.6	2.1	-3.6	/	/
Cc1sc2ncn(CC(=O)NCCCC(=O)Nc3ccc(C(C)C)cc3)c(=O)c2c1C	-8.2	5.0	1.0	3.8	-27.4	/	/
O=C1C(=O)N(CCCc2ccccc2)c2ccccc21	43.4*	5.5	-8.7	-2.7	/	90.3*	1.8
COC(=O)c1ccc2c(c1)sc(=NC(=O)CCS(=O)(=O)c1ccccc1)n2C	-0.7	-15.8	0.1	5.8	/	/	/
COc1ccc(N2CCN(C(=O)CCCOc3cc(=O)n(C)c4ccccc34)CC2)cc1	33.6*	16.6	-6.8	-6.4	/	-0.9	-3.5
SMILES	MOR-DOR inv ag	HTR5A inv ag	MOR-DOR ag	HTR5A ag ctr	Hep lipid drop	MOR-DOR inv conf	HTR5A inv ctr2
COc1ccc(-c2cc3c(nn2)-c2ccccc2C3=O)cc1	91.2*	12.5	-19.3	0.5	/	75.2*	-1.1
O=C(CN1C(=O)C(=O)c2ccccc21)NCCc1ccccc1	56.4*	25.4	-11.0	-8.9	10.6	9.4	11.4
COc1ccc(N(/N=C2\Sc3ccccc3C2=O)C(C)=O)cc1	69.8*	23.4	-10.7	-9.4	13.2	-26.3	5.3
COc1ccc(OC)c(S(=O)(=O)N(C)CC(=O)N2CCN(c3ccc(F)cc3)CC2)c1	-2.9	6.1	0.5	-2.3	-16.9	/	/
COc1ccc2c(c1)C(=O)C(=O)N2	63.0*	30.9*	-12.0	-8.9	-10.2	-44.5	-107.5
COc1ccc(-c2cn(Cc3ccc4c(c3)C(=O)c3ccccc3C4=O)nn2)cc1	-10.2	-14.8	1.8	4.5	-16.8	/	/
CCCCn1c(N)c(N(CCOC)C(=O)c2c(-c3ccccc3)noc2C)c(=O)[nH]c1=O	17.4	19.7	-3.4	-8.1	/	/	/
Cc1cc(C)c(N=C2C(=O)Nc3ccccc32)c(C)c1	47.8*	19.0	-8.6	-4.8	-19.6	-36.7	-32.4
O=C1CN(C(=O)COC(=O)c2cc(S(=O)(=O)N3CCOCC3)ccc2Cl)c2ccccc2N1	11.5	-9.3	-2.2	3.4	-1.4	/	/
Cc1cccc(C2(c3cccc(C)c3)CC2C(=O)Nc2ccc([N+](=O)[O-])cc2O)c1 (stereo not given)	-45.0	3.7	7.5	-1.4	-24.3	/	/
COc1cc(-n2nc(C)c3c2OC(N)=C(C#N)C3c2ccccc2)c(Cl)c(Br)c1O (stereo not given)	34.2*	10.1	-8.1	-4.0	-15.6	19.8	14.6
COc1ccc(N(CC(=O)Nc2cccnc2)S(=O)(=O)c2ccc(C)cc2)cc1Cl	7.2	3.0	-1.4	-1.1	11.3	/	/
COc1cccc(C2CC(=O)Nc3cc(OC)c(OC)cc32)c1 (stereo not given)	6.3	-4.3	-1.4	1.2	0.5	/	/
COc1ccc(S(=O)(=O)Nc2ccccn2)cc1	3.2	-2.6	-0.6	1.8	0.7	/	/
O=c1c2cc(Br)ccc2[nH]c(=S)n1Cc1ccccn1	64.3*	1.5	-10.7	-0.6	10.0	-92.8	-20.2
COc1ccccc1N(/N=C1\Sc2ccccc2C1=O)C(C)=O	75.4*	16.7	-15.0	-8.7	6.4	-18.1	-5.7
COC(=O)c1[nH]c2ccc(C)cc2c1NC(=O)NC1CCCCC1	-7.6	-17.4	1.5	6.7	-17.7	/	/
CCOc1ccccc1NC(=O)CSc1nc2ccccc2nc1N1CCCC1	-5.1	-0.8	0.9	0.3	8.4	/	/
O=C(Nc1c(C(=O)O)[nH]c2ccccc12)NC1CCCCC1	32.0*	4.4	-7.2	0.6	/	-74.4	-7.1
COc1c(/C=N/Nc2ccc([N+](=O)[O-])cc2[N+](=O)[O-])c(C)nn1-c1ccccc1	0.6	-4.8	-0.1	-3.9	/	/	/
CCCCc1nc2ccc(S(=O)(=O)O)cc2[nH]1	18.9	-20.8	-3.5	6.1	7.4	/	/
COc1cccc(N=c2oc3ccccc3cc2-c2nc3ccccc3[nH]2)c1	0.2	-3.1	0.0	-4.2	31.6	/	/
CN(C)c1ccc(CC(=O)c2nc3ccccc3s2)cc1	23.5*	7.4	-3.2	-2.6	5.3	6.7	-18.5
Cn1cc(Cl)c(C(=O)NC(=S)Nc2sc3c(c2C#N)CCCCC3)n1	28.9	22.0	-5.8	5.2	2.8	/	/
C[C@H](NC(=O)COc1ccccc1)C(=O)OCC(=O)c1cc2ccccc2o1	80.0*	33.3*	-15.4	-8.1	/	-154.3	11.6
